# Assay results taken from ChEMBL document CHEMBL2346625 (Bioorg Med Chem, 2013).
# pIC50: −log10 of the molar value.
# Key:
# Liver [1] = assay: (§1) Half life in mouse liver microsomes at 0.5 to 1 uM by LC-MS/MS analysis; assay type: ADME, Microsome; details: microsomes, 1 µM
# [2] = Kinetic solubility of the compound in aqueous Todd Hewitt bacterial media at 0.87 to 99 uM by UV/Vis spectrophotometry; assay type: physicochemical; details: read-out: Kinetic_solubility
# How it was run: (§2)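 10 mM DMSO stocks serially diluted in DMSO, then added 1:100 to Todd-Hewitt broth at 37 °C, giving final 0.87–99 μM. Plate shaken, incubated 5 min at 37 °C, and OD600 read (n = 3). Solubility taken as the midpoint between the first concentration with OD600 ≥ 0.005 AU above background and the preceding concentration, ± half the interval.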
# Streptococcus pyogenes = assay: Growth inhibition of Streptococcus pyogenes UMAA2616 at 50 uM relative to control; assay type: organism-based; details: in vitro
# How it was run: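 Diluted 1:1000 into THY containing compound at 50 μM in 0.1% DMSO and grown in triplicate at 37 °C to OD600 ≈ 1.0. Growth given as OD600 test/DMSO control; mean of at least three experiments ± SD.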
# [3] = Kinetic solubility of the compound in phosphate-buffered saline at 0.87 to 99 uM by UV/Vis spectrophotometry; assay type: physicochemical
# How it was run: as §2, with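 “PBS” for “Todd-Hewitt broth”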
# [4] = as §1; assay type: ADME, Microsome; details: liver microsomes
# [5] = biological target: T1, Streptokinase (Streptococcus pyogenes) (UniProt P96471); assay: Inhibition of Streptococcus pyogenes UMAA2616 streptokinase assessed as cleavage of S-2403 to colored product p-nitroaniline at 5 uM after 2 hrs relative to control
# T1 sequence (whole entry): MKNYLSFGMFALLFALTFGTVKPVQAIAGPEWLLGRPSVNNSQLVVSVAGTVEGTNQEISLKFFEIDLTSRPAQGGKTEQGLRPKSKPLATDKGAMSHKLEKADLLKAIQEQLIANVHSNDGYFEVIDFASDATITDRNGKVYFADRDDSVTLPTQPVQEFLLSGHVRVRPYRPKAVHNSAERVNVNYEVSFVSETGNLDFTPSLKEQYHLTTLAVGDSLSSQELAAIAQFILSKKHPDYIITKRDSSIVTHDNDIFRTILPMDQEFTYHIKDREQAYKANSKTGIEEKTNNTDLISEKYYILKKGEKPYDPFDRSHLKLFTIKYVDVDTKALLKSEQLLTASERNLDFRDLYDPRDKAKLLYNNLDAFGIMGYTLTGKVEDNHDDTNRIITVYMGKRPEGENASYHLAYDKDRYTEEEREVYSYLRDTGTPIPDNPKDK
# How it was run: (§3)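 UMAA2616 grown in THY (0.1% DMSO, compound at 5 or 50 μM) at 37 °C to OD600 ≈ 1.0, then centrifuged. Supernatant mixed with PBS, human plasma and S-2403 plasmin substrate and incubated 2 h at 37 °C; A405 read. Activity came from a DMSO-culture standard curve, was corrected for growth by OD600 and expressed as test/control. Mean of at least three experiments ± SD.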
# [6] = biological target: T1, Streptokinase (Streptococcus pyogenes); assay: Inhibition of Streptococcus pyogenes UMAA2616 streptokinase assessed as cleavage of S-2403 to colored product p-nitroaniline at 50 uM after 2 hrs relative to control; how it was run: as §3
# Streptokinase = biological target: T2, Streptokinase (Streptococcus pyogenes, UniProt P96471)
# T2 sequence (P96471 whole entry): T1 sequence (whole entry)
# Liver [7] = assay: Metabolic stability in mouse liver microsomes assessed as oxidation of compound; assay type: ADME, Microsome
Compound,t1/2 (Liver [1]) [min],T/C (Streptococcus pyogenes),further results
C=CCn1c(SCC#N)nc2c(c1=O)C(C)(C)Cc1ccccc1-2,20.6,1,solubility kinetic [2]: 34.5 µM; solubility kinetic [3]: 3 µM
C=CCn1c(SCc2ccccn2)nc2c(c1=O)C(C)(C)Cc1ccccc1-2,–,1.05,–
C=CCn1c(NCC)nc2c(c1=O)C(C)(C)Cc1ccccc1-2,1.1,0.06,–
C=CCn1c(SCCOC)nc2c(c1=O)C(C)(C)Cc1cc(C(=O)O)ccc1-2,–,0.86,–
C=CCn1c(OCC)nc2c(c1=O)C1(CCCCC1)Cc1ccccc1-2,–,1.02,solubility kinetic [2]: 14.5 µM
C=CCn1c(SCC(N)=O)nc2c(c1=O)C(C)(C)Cc1ccccc1-2,< 2,1,–
C=CCn1c(SCc2ccc(NC(C)=O)cc2)nc2c(c1=O)C1(CCCCC1)Cc1ccccc1-2,–,0.96,–
COCCSc1nc2c(c(=O)n1CCc1ccc(OC)cc1)C(C)(C)Cc1ccccc1-2,–,0.97,half-life [4]: 9.4 min; T/C [5]: 0.71; T/C [6]: 0.61
CCSc1nc2c(c(=O)n1CC(F)(F)F)C(C)(C)Cc1ccc(OC)cc1-2,–,1.01,half-life [4]: 3 min
C=CCn1c(SCCCC)nc2c(c1=O)C1(CCCCC1)Cc1ccccc1-2 [CCG-2979],37.2,0.95,solubility kinetic [2]: 9 µM; solubility kinetic [3]: 2 µM; pIC50 (Streptokinase): < 4.30
CCn1c(SCCOC)nc2c(c1=O)C(C)(C)Cc1ccccc1-2,0.8,0.39,–
C=CCn1c(OCC)nc2c(c1=O)C(C)(C)Cc1ccccc1-2,0.9,0.5,–
C=CCn1c(SCCOC)nc2c(c1=O)C(C)(C)Cc1cc(C(=O)NCc3ccccc3)ccc1-2,–,1.07,–
C=CCn1c(SCCOC)nc2c(c1=O)C1(CCCCC1)Cc1ccccc1-2,6.4,0.99,solubility kinetic [2]: 9 µM; Stability (Liver [7]): Stable
C=CCn1c(NCC)nc2c(c1=O)C1(CCCCC1)Cc1ccccc1-2,–,0.32,solubility kinetic [2]: 9 µM
C=CCn1c(SCC)nc2c(c1=O)C(C)(C)Cc1ccc(OCCOC)cc1-2,–,1.02,–

Compound,t1/2 (Liver [1]) [min],T/C (Streptococcus pyogenes),further results
C=CCn1c(NCC)nc2c(c1=O)C(C)(C)Cc1cc(CC(=O)OCC)ccc1-2,–,1.02,–
C=CCn1c(SCC)nc2c(c1=O)C(C)(C)Cc1cc(OCCc3ccccc3)ccc1-2,–,1.01,–
C=CCn1c(SCC(=O)OCC)nc2c(c1=O)C(C)(C)Cc1ccccc1-2,–,1.01,–
C=CCn1c(SCC)nc2c(c1=O)C(C)(C)Cc1cc(OCCOC)ccc1-2,–,0.85,–
C=CCn1c(SCc2ccc(OC)cc2)nc2c(c1=O)C1(CCCCC1)Cc1ccccc1-2,–,1.05,–
C=CCn1c(SCCN(C)C)nc2c(c1=O)C1(CCCCC1)Cc1ccccc1-2,–,0.88,–
C=CCn1c(SCCO)nc2c(c1=O)C(C)(C)Cc1ccccc1-2,–,0.06,–
C=CCn1c(SCc2ccccc2)nc2c(c1=O)C1(CCCCC1)Cc1ccccc1-2 [CCG-102487],0.6,0.96,solubility kinetic [2]: 9 µM; pIC50 (Streptokinase): < 4.30
C=CCn1c(SCC)nc2c(c1=O)C(C)(C)Cc1cc(OCCCC)ccc1-2,–,0.87,–
C=CCn1c(SCCOC)nc2c(c1=O)C(C)(C)Cc1cc(C(=O)NCCc3c[nH]cn3)ccc1-2,–,0.99,–
CCn1c(SCc2ccccc2)nc2c(c1=O)C1(CCCC1)Cc1ccccc1-2,–,1.07,–
C=CCn1c(SC)nc2c(c1=O)C1(CCCCC1)Cc1ccccc1-2,13.5,–,solubility kinetic [2]: 22 µM
C=CCn1c(SCc2ccccc2)nc2c(c1=O)C(C)(C)Cc1ccccc1-2,–,–,solubility kinetic [2]: 9 µM
C=CCn1c(SCC)nc2c(c1=O)C(C)(C)Cc1cc(OCCCCCCC)ccc1-2,–,1.05,–
C=CCn1c(SCCOC)nc2c(c1=O)C(C)(C)Cc1ccccc1-2,1.7,–,solubility kinetic [2]: 22.5 µM
